{"data": "Measured values from different studies", "effect on": "microbial growth", "note": "Compare with care: the assays were run in different laboratories."}
{"Structure (SMILES)": "CC1(C)S[C@@H]2[C@H](NC(=O)[C@H](N)c3ccccc3)C(=O)N2[C@H]1C(=O)O", "organism": "Salmonella enterica", "test": "broth dilution", "test system": "ATCC14028", "setting": "12 h", "measurement": "MIC", "value": "0.25 µg/mL"}
{"Structure (SMILES)": "N#CC(C#N)=C1SC(C(=O)c2ccc(Nc3cnccn3)cc2)=NN1c1ccc([N+](=O)[O-])cc1", "organism": "Salmonella enterica", "test": "broth dilution", "test system": "ATCC13076 TYPHIMURIUM", "measurement": "MIC", "value": "12.5 µg/mL"}
{"Structure (SMILES)": "O=C1/C(=C/c2ccc3ccccc3c2O)NC(=S)N1c1ccccc1", "organism": "Bacillus cereus", "test": "broth dilution", "test system": "ATCC14579", "measurement": "MIC", "value": "24 µg/mL"}
{"Structure (SMILES)": "COc1ccc(N2N=C(C(=O)c3ccc(Nc4cnccn4)cc3)SC2=C(C#N)C#N)cc1", "organism": "Salmonella enterica", "test": "broth dilution", "test system": "ATCC13076 TYPHIMURIUM", "measurement": "MIC", "value": "6.25 µg/mL"}
{"Structure (SMILES)": "Nc1ccc(S(=O)(=O)Nc2ncccn2)cc1", "organism": "Salmonella enterica", "test": "broth dilution", "test system": "TYPHIMURIUM", "measurement": "MIC", "value": "94 µg/mL"}
{"Structure (SMILES)": "N#CC(C#N)=C1SC(C(=O)c2ccc(Nc3cnccn3)cc2)=NN1c1ccccc1", "organism": "Salmonella enterica", "test": "broth dilution", "test system": "ATCC13076 TYPHIMURIUM", "measurement": "MIC", "value": "100 µg/mL"}
{"Structure (SMILES)": "CCCS(=O)(=O)Oc1ccc(C=NNC(=O)CSc2nc3c(C)cccc3c(=O)n2-c2ccccc2)cc1OC", "organism": "Bacillus cereus", "test": "well diffusion", "setting": "20 µg/mL", "measurement": "inhibition zone", "value": "3 mm"}
{"Structure (SMILES)": "O=c1oc2ccccc2c(Nc2ccccc2)c1I", "organism": "Salmonella enterica", "test": "broth dilution", "test system": "TYPHIMURIUM", "measurement": "MIC90", "value": "10 µg/mL"}
{"Structure (SMILES)": "CNC(C)C1CCC(N)C(OC2C(N)CC(N)C(OC3OCC(C)(O)C(NC)C3O)C2O)O1 (centres unmarked)", "organism": "Bacillus cereus", "test": "broth dilution", "measurement": "MIC", "value": "2 µg/mL"}
{"Structure (SMILES)": "[H]/N=C(/N)N[C@H]1[C@H](O)[C@@H](O)[C@H](O[C@@H]2O[C@@H](C)[C@](O)(C=O)[C@H]2O[C@@H]2O[C@@H](CO)[C@H](O)[C@@H](O)[C@@H]2NC)[C@@H](N/C(N)=N\\[H])[C@@H]1O", "organism": "Bacillus cereus", "test": "broth dilution", "test system": "ATCC14579", "measurement": "MIC", "value": "15 µg/mL"}
{"Structure (SMILES)": "COc1ccc(C=NNC(=O)CSc2nc3c(C)cccc3c(=O)n2-c2ccccc2)cc1OS(C)(=O)=O", "organism": "Bacillus cereus", "test": "well diffusion", "setting": "20 µg/mL", "measurement": "inhibition zone", "value": "2 mm"}
